For 47 compounds, IC50 and inhibition results are on record in ChEMBL document CHEMBL3259675, “Novel N-substituted sophoridinol derivatives as anticancer agents” (Eur J Med Chem, 2014).

The first assay deals with NCI-H1299. Description: Antiproliferative activity against human NCI-H1299 cells assessed as growth inhibition after 48 hrs by MTT assay. It is filed as functional, cell-based. The note with it: NCI-H1299, 48 h. The essentials: (§1)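 Cell lines from ATCC, grown in MEM-EBSS with 10% FBS and 1% penicillin-streptomycin at 37 °C, 5% CO2. Seeded at 4000 cells/well, left 24 h, then exposed to a concentration series for 48 h. Growth read by MTT. Percent inhibition was computed at each concentration and IC50 derived from it. Triplicate determinations, reported as mean SD.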
On the technique in general: Tetrazolium assays rely on reduction of a dye to a coloured formazan, in cell work by metabolically active cells.
The term IC50 denotes the point on the concentration scale where inhibition reaches its midpoint. In the case of `CC[C@@]1(O)C(=O)OCc2c1cc1n(c2=O)Cc2cc3c(CN(C)C)c(O)ccc3nc2-1` [TOPOTECAN], the half-maximal inhibitory concentration (IC50) turned out to be 11 µM.

A further assay deals with KB. Put plainly: Antiproliferative activity against human KB cells assessed as growth inhibition after 48 hrs by MTT assay. It counts as functional, cell-based.
Conditions: not given
The essentials:
as §1
For `CC[C@@]1(O)C(=O)OCc2c1cc1n(c2=O)Cc2cc3c(CN(C)C)c(O)ccc3nc2-1` [TOPOTECAN], the IC50 was > 200 µM.

System in the next assay: not listed separately
Put plainly: Antiproliferative activity against human U87 cells assessed as growth inhibition after 48 hrs by MTT assay. It is filed as functional, cell-based, U-87MG ATCC. As to conditions: U-87 MG. In outline: as §1
On to `CC[C@@]1(O)C(=O)OCc2c1cc1n(c2=O)Cc2cc3c(CN(C)C)c(O)ccc3nc2-1` [TOPOTECAN], for which the IC50 was determined as 0.16 µM.

Another assay deals with HepG2. Put plainly: Antiproliferative activity against human HepG2 cells assessed as growth inhibition at 10 ug/ml after 48 hrs by MTT assay. It counts as functional. As to conditions: HepG2, 48 h. The essentials: as §1
As a reminder, the inhibition is the change of the read-out against control, counted positive when it falls. Take `CC(C)(C)CN1C[C@H]2CCCN3CCC[C@@H]([C@H]23)[C@H]1CCCCO`: the inhibition at 10 µg/mL came out at 95.7%.
Same read-out and setting: the same measure for `COC(=O)CCC[C@@H]1[C@H]2CCCN3CCC[C@H](CN1Cc1cccc(F)c1)[C@@H]23`: 81.8%; for `O=C(O)CCC[C@@H]1[C@H]2CCCN3CCC[C@H](CN1Cc1ccc(Br)cc1)[C@@H]23`: 24.9%.
Still for that read-out and setting: the same measure for `OCCCC[C@@H]1[C@H]2CCCN3CCC[C@H](CN1Cc1cccc(F)c1)[C@@H]23`: 24.3%; for `COCCCC[C@@H]1[C@H]2CCCN3CCC[C@H](CN1Cc1ccccc1)[C@@H]23`: 4.4%; for `COC(=O)CCC[C@@H]1[C@H]2CCCN3CCC[C@H](CN1Cc1cccc(Cl)c1)[C@@H]23`: 84.9%.
Same read-out and setting: with `OCCCC[C@@H]1[C@H]2CCCN3CCC[C@H](CN1Cc1ccco1)[C@@H]23` the figure was 33.2%.
With `CC(C)CN1C[C@H]2CCCN3CCC[C@@H]([C@H]23)[C@H]1CCCC(=O)O`, the inhibition at 10 µg/mL was determined as 10.7%.
On to `O=C(O)CCC[C@@H]1[C@H]2CCCN3CCC[C@H](CN1Cc1cccc(Cl)c1)[C@@H]23`, for which the inhibition at 10 µg/mL is 22.8%.
In the case of `OCCCC[C@@H]1[C@H]2CCCN3CCC[C@@H](CN1Cc1ccc(Cl)cc1)[C@@H]23`, the inhibition at 10 µg/mL turned out to be 4.9%.
Regarding `O=C(O)CCC[C@@H]1[C@H]2CCCN3CCC[C@H](CN1Cc1cccc(F)c1)[C@@H]23`, the inhibition at 10 µg/mL was found to be 25.2%.
Still for that read-out and setting: the same measure for `OCCCC[C@@H]1[C@H]2CCCN3CCC[C@@H](CN1Cc1ccccc1)[C@@H]23`: 31%.
Consider `O=C(O)CCC[C@@H]1[C@H]2CCCN3CCC[C@H](CN1Cc1ccccc1F)[C@@H]23`, for which the inhibition at 10 µg/mL is 1.6%.
On the same count and under the same terms, with `COC(=O)CCC[C@@H]1[C@H]2CCCN3CCC[C@H](CN1Cc1ccncc1)[C@@H]23` the figure was 29.9%; with `OCCCC[C@@H]1[C@H]2CCCN3CCC[C@H](CN1Cc1ccccc1)[C@@H]23`, 18.7%.
Still for that read-out and setting: the same measure for `CCCN1C[C@H]2CCCN3CCC[C@@H]([C@H]23)[C@H]1CCCC(=O)O`: 25.3%; for `CCOCCCC[C@@H]1[C@H]2CCCN3CCC[C@H](CN1Cc1ccccc1)[C@@H]23`: 2.1%.
Same read-out and setting: the same measure for `NC(=O)CCC[C@@H]1[C@H]2CCCN3CCC[C@H](CN1Cc1ccc(Cl)cc1)[C@@H]23`: 1.7%; for `OCCCC[C@@H]1[C@H]2CCCN3CCC[C@H](CN1Cc1ccccc1F)[C@@H]23`: 30.9%.
`O=C(O)CCC[C@@H]1[C@H]2CCCN3CCC[C@H](CN1Cc1ccc(Cl)cc1)[C@@H]23`: the inhibition at 10 µg/mL came out at 3.5%.
On to `COCCCC[C@@H]1[C@H]2CCCN3CCC[C@H](CN1Cc1ccc(F)cc1)[C@@H]23`, for which the inhibition at 10 µg/mL amounted to 6.8%.
Same read-out and setting: the same measure for `CCOCCCC[C@@H]1[C@H]2CCCN3CCC[C@H](CN1Cc1ccc(F)cc1)[C@@H]23`: 5.1%; for `COC(=O)CCC[C@@H]1[C@H]2CCCN3CCC[C@H](CN1CC(C)C)[C@@H]23`: 26.8%; for `OCCCC[C@@H]1[C@H]2CCCN3CCC[C@@H](CN1Cc1ccc(F)cc1)[C@@H]23`: 0.1%.
With `COC(=O)CCC[C@@H]1[C@H]2CCCN3CCC[C@H](CN1Cc1ccc(Br)cc1)[C@@H]23`, the inhibition at 10 µg/mL worked out at 89.6%.
Still for that read-out and setting: the same measure for `CCCCN1C[C@H]2CCCN3CCC[C@@H]([C@H]23)[C@H]1CCCCO`: 19.7%.
On the same count and under the same terms, with `COC(=O)CCC[C@H]1NC[C@H]2CCCN3CCC[C@H]1[C@H]23` the figure was 33.4%.
The same measure, in the same setting: the same measure for `COCCCC[C@@H]1[C@H]2CCCN3CCC[C@H](CN1Cc1ccc(Cl)cc1)[C@@H]23`: 0.3%.
Take `O=C(O)CCC[C@@H]1[C@H]2CCCN3CCC[C@H](CN1Cc1ccc(F)cc1)[C@@H]23`: the inhibition at 10 µg/mL was determined as 2%.
The same measure, in the same setting: with `CCCN1C[C@H]2CCCN3CCC[C@@H]([C@H]23)[C@H]1CCCC(=O)OC` the figure was 24.9%; with `OCCCC[C@@H]1[C@H]2CCCN3CCC[C@H](CN1Cc1ccc(F)cc1)[C@@H]23`, 35.7%; with `O=C(O)CCC[C@@H]1[C@H]2CCCN3CCC[C@H](CN1Cc1ccccc1)[C@@H]23`, 1.5%.
Still for that read-out and setting: with `Cc1ccc(CN2C[C@H]3CCCN4CCC[C@@H]([C@H]34)[C@H]2CCCCO)cc1` the figure was 17.8%.
Same read-out and setting: with `CC[C@@]1(O)C(=O)OCc2c1cc1n(c2=O)Cc2cc3c(CN(C)C)c(O)ccc3nc2-1` [TOPOTECAN] the figure was 72.6%; with `OCCCC[C@@H]1[C@H]2CCCN3CCC[C@H](CN1Cc1ccncc1)[C@@H]23`, 1.2%.
As to `CCCN1C[C@H]2CCCN3CCC[C@@H]([C@H]23)[C@H]1CCCCO`, the inhibition at 10 µg/mL is 0.9%.
The same measure, in the same setting: the same measure for `CCOCCCC[C@@H]1[C@H]2CCCN3CCC[C@H](CN1Cc1ccc(Cl)cc1)[C@@H]23`: 0.2%; for `COC(=O)CCC[C@@H]1[C@H]2CCCN3CCC[C@H](CN1Cc1ccccc1F)[C@@H]23`: 60.8%; for `COC(=O)CCC[C@@H]1[C@H]2CCCN3CCC[C@@H](CN1Cc1ccc(F)cc1)[C@@H]23`: 0.8%.
The same measure, in the same setting: the same measure for `OCCCC[C@@H]1[C@H]2CCCN3CCC[C@H](CN1Cc1ccccc1Cl)[C@@H]23`: 88.1%.
On the same count and under the same terms, with `CC(C)CN1C[C@H]2CCCN3CCC[C@@H]([C@H]23)[C@H]1CCCCO` the figure was 9.1%; with `COC(=O)CCC[C@@H]1[C@H]2CCCN3CCC[C@H](CN1Cc1ccco1)[C@@H]23`, 16.6%.
Regarding `O=C(O)CCC[C@@H]1[C@H]2CCCN3CCC[C@H](CN1Cc1ccncc1)[C@@H]23`, the inhibition at 10 µg/mL turned out to be 22.3%.
Still for that read-out and setting: the same measure for `OCCCC[C@@H]1[C@H]2CCCN3CCC[C@H](CN1CCc1ccccc1)[C@@H]23`: 34.6%.
On to `COC(=O)CCC[C@@H]1[C@H]2CCCN3CCC[C@H](CN1Cc1ccc(F)cc1)[C@@H]23`, for which the inhibition at 10 µg/mL worked out at 73.1%.

A further assay has as its system HCT-116. Put plainly: Antiproliferative activity against human HCT116 cells assessed as growth inhibition after 48 hrs by MTT assay. It is filed as functional, cell-based. The note with it: HCT-116, 48 h. The essentials: as §1
Take `CC[C@@]1(O)C(=O)OCc2c1cc1n(c2=O)Cc2cc3c(CN(C)C)c(O)ccc3nc2-1` [TOPOTECAN]: the IC50 amounted to 4.32 µM.

The next assay concerns HepG2. Put plainly: Antiproliferative activity against human HepG2 cells assessed as growth inhibition after 48 hrs by MTT assay. It counts as functional, cell-based. As to conditions: HepG2, 48 h. In outline: as §1
With `CC[C@@]1(O)C(=O)OCc2c1cc1n(c2=O)Cc2cc3c(CN(C)C)c(O)ccc3nc2-1` [TOPOTECAN], the half-maximal inhibitory concentration (IC50) worked out at 1.66 µM.
For the compound `O=C(O)CCC[C@@H]1[C@H]2CCCN3CCC[C@H](CN1C(=O)CBr)[C@@H]23`, the concentration for half-maximal inhibition (IC50) was found to be 15.4 µg/mL.
Turning to `O=C1CCC[C@@H]2[C@H]3CCCN4CCC[C@H](CN12)[C@@H]34` [SOPHORIDINE], the IC50 is > 20 µg/mL.

For the next assay, the system named is MCF7. Description: Antiproliferative activity against human MCF7 cells assessed as growth inhibition after 48 hrs by MTT assay. It counts as functional, cell-based. As to conditions: MCF7, 48 h. The essentials:
as §1
On to `CC[C@@]1(O)C(=O)OCc2c1cc1n(c2=O)Cc2cc3c(CN(C)C)c(O)ccc3nc2-1` [TOPOTECAN], for which the IC50 was 14.3 µM.
